Compounds with a hit are over-represented: about 1.9% of the library has one in this group of screens.
Tb hexokinase: Trypanosoma brucei hexokinase 1 inhibitors, primary screen, biochemical, G6PDH-coupled NADH absorbance, MLSCN library | inhibition, % at 10 µM | hexokinase 1 [Trypanosoma brucei] | 220,000 compounds, 0.11% hits | recombinant TbHK1, G6PDH-coupled NADH A340 | AID 1430, 2008;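 active = inhibition of 50% or more in the single-dose primary screen; inactive = inhibition below 50%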
RanGTP-Impb inh: inhibitors of RanGTP-importin-beta interaction, primary screen, biochemical, FRET, CFP-Ran, YFP-importin-beta, homogeneous. cell-free CFP-Ran/YFP-importin-beta FRET ratio. inhibition, % (test concentration not listed). 300,000 compounds, 1.1% hits. AID 2216, 2009;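 active = more than half of the replicate wells show a fall in the fluorescence ratio signal beyond about 16%, limit read from the data, passing the limit was not always enough; inconclusive = exactly half of the replicate wells pass the set limit; inactive = fewer than half of replicates pass the limit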;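 also: 0% = DMSO wells and 100% = Ran loaded with GDP instead of GTP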
Hck Nef HTS: inhibitors of Nef-activated human Hck kinase, primary screen, biochemical, Z-Lyte FRET, 384-well, Hck-YEEI; Recombinant Hck-YEEI plus Nef, Z-Lyte FRET kinase assay; inhibition, % at 20 µM; 220,000 compounds, 0.68% hits; AID 463187, 2010;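 active = Hck-Nef kinase inhibition above about 50%, limit read from the data; inactive = inhibition below that limit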;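 also: 0% = DMSO with Hck plus Nef and 100% = Hck alone without Nef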
Target sequence (P08631 whole entry, looked up): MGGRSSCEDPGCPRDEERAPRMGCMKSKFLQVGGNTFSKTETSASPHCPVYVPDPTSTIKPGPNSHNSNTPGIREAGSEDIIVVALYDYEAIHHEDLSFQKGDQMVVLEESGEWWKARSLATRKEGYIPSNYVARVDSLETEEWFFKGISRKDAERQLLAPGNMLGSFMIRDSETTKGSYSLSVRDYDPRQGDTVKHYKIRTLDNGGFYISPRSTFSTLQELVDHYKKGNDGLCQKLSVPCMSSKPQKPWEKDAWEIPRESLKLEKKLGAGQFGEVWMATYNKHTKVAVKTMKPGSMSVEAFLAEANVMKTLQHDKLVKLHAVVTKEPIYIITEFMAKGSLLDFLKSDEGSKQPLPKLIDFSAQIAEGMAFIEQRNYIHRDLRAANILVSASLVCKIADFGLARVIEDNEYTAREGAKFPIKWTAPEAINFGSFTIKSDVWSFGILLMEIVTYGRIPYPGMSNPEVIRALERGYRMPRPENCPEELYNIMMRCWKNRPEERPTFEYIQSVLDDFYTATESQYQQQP
Runt-CBFb FRET: inhibitors of RUNX1 Runt–CBFb binding, primary screen, biochemical, FRET, Cerulean-Runt, Venus-CBFb, uHTS. Runt-related transcription factor 1 (Homo sapiens) + Core-binding factor subunit beta …. Cerulean-Runt/Venus-CBFb FRET ratio 530/480, 1 h. inhibition, % at 20 µM. 220,000 compounds, 0.46% hits. AID 1496, 2009;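 active = inhibition over about 50% at 20 µM in the single-dose screen, limit read from the data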;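 also: 0% = DMSO wells and 100% = excess unlabeled CBFb competitor control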
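System: Cerulean-labeled Runt domain protein | Quantity: 100 nM of each labeled protein | Schedule: 1 h compound exposure, room temperature | Detection: Fluorescence energy transfer, 422 nm excitation, 530/480 nm emission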
Runt-SMMHC FRET: inhibitors of RUNX1 Runt–CBFb-SMMHC binding, primary screen, biochemical, FRET, Cerulean-Runt, Venus-CBFb-SMMHC, uHTS; 220,000 compounds, 0.74% hits; inhibition, % at 20 µM; Runt-related transcription factor 1 (Homo sapiens) + Core-binding factor subunit beta …; AID 1434, 2008; Cerulean-Runt/Venus-CBFb-SMMHC FRET ratio 530/480, 1 h;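 active = mean inhibition across duplicate retests at 20 µM reaching about 50%, limit read from the data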;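 also: 0% = DMSO wells and 100% = wells with excess untagged CBFb-SMMHC; inhibitors lower the FRET ratio by blocking Runt binding to CBFb-SMMHC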
G6PDH counter: Leuconostoc G6PDH inhibition, confirmation, counter-screen for TbHK1 inhibitor project, biochemical, DPI cherry-picked compounds, single concentration. shares compounds with Tb hexokinase. purified G6PDH, NADH absorbance, 1 h. inhibition, % at 10 µM. 210 compounds, 7% hits. AID 2516, 2010;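 active = at least 50% inhibition in the glucose-6-phosphate dehydrogenase coupled counterscreen; inconclusive = no clear call, values can overlap the other calls; inactive = inhibition below 50%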
TbHK1 rescreen: TbHK1 inhibitor retest, confirmation, biochemical, DPI cherry-picked primary actives | shares compounds with Tb hexokinase | recombinant TbHK1, G6PDH-coupled NADH A340 absorbance | inhibition, % at 10 µM | 210 compounds, 10% hits | AID 2560, 2010;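 active = inhibition of at least 50% in both of the two screening runs; inconclusive = at least 50% in one run, below 50% in the other; inactive = inhibition below 50% in both runs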;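 also: 0% and 100% set by the maximum and minimum signal control wells on each plate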
Active calls of the source: *; ? = inconclusive; . = no result shown.

SMILES	Tb hexokinase	RanGTP-Impb inh	Hck Nef HTS	Runt-CBFb FRET	Runt-SMMHC FRET	others
CCN1CCN(c2cc(N3CCCC3)c([N+](=O)[O-])cc2F)CC1	-13.4	0.6	4.2	-2.9	-3.0
COc1ccc(CCNC(=O)COC(=O)Cc2ccccc2)cc1	5.3	0.5	-0.5	-1.8	0.2
CC(C)OC(=O)c1c(N)n(Cc2ccco2)c2nc3ccccc3nc12	-13.6	?	34.5	.	.
CCCCC(=O)N/N=C/c1c(O)n(CCc2ccccc2)c(=O)[nH]c1=O	1.7	2.4	32.2	0.7	0.0
O=C(/C=C/c1c[nH]c2ccccc12)c1c(O)n(CCc2ccccc2)c(=O)[nH]c1=O	-13.0	30.9*	-17.1	-56.5	-89.6
Cc1ccccc1-[n+]1c(-c2ccccc2)cc(-c2ccccc2)cc1-c1ccccc1	.	-0.1	.	.	.
NC(=O)c1cn(C2OC(CO)C(O)C2O)c2ncnc(N)c12 (stereo not drawn)	5.9	2.4	54.3*	-1.7	0.7
COCCCNC(=O)c1c(N)n(Cc2ccco2)c2nc3ccccc3nc12	-28.8	71.9*	47.2	75.9*	81.0*
O=C(N/N=C/c1c(O)n(C2CC2)c(=S)[nH]c1=O)c1ccccc1O	-1.6	0.2	1.9	41.9	73.0*
CCOC(=O)c1c(N)n(Cc2ccc(OC)cc2)c2nc3ccccc3nc12	-6.6	11.6	24.7	46.9	110.5*
CC(N)Cc1cn(Cc2ccccc2)c2ccccc12 (stereo not drawn)	.	0.1	.	.	.
O=C1/C(=C\c2ccccc2)C2OCC=C3CN4CCC56c7ccccc7N1C5C2C3CC46 (stereo not drawn)	-41.0	-4.3	25.3	0.0	-2.6
CC1(C)C[C@H]2C=C(C=O)[C@]3(C=O)C[C@]3(C)[C@H]2C1	-1.4	1.9	-19.8	3.2	4.3
C[C@H]1CC[C@@H]2[C@@H](C)[C@H]3[C@H](C[C@H]4[C@@H]5CC=C6C[C@@H](O[C@@H]7O[C@H](CO)[C@H](O)[C@H](O[C@@H]8O[C@H](CO)[C@@H](O)[C@H](O)[C@H]8O)[C@H]7O[C@@H]7O[C@@H](C)[C@H](O)[C@@H](O)[C@H]7O)CC[C@]6(C)[C@H]5CC[C@]34C)N2C1	-14.0	16.7*	-3.1	8.4	23.6
C=CCN=C(SCC(=O)c1ccc(Cl)cc1)c1c(O)n(C)c(=O)n(C)c1=O	-7.4	1.2	13.5	5.7	-1.4
CCOP(=O)(OCC)C(C)(C)NC(=O)C(Cl)(Cl)Cl	-1.1	84.5*	-2.6	0.1	-0.3
COc1ccccc1-n1c(-c2ccccc2)nc2ccccc2c1=O	.	6.1	.	.	.
c1ccc(-c2[nH]c[n+](CC3CO3)c2-c2ccccc2)cc1 (stereo not drawn)	68.7*	.	-2.8	0.2	0.4
O=C(Nc1ccc(F)cc1)N1CC2CC(C1)c1cccc(=O)n1C2 (stereo not drawn)	2.8	21.4*	-0.6	.	-4.3
CCCCn1c(=O)c(C(=O)NCc2ccco2)c(O)c2ccccc21	0.2	-2.8	26.5	-3.5	2.8
CCCCn1c(O)c(/C=C/C=Nc2ccccc2)c(=O)[nH]c1=O	-27.6	41.4*	3.6	47.3	64.3*
COCCOC(=O)c1c(N)n(Cc2ccco2)c2nc3ccccc3nc12	-19.0	19.5*	31.1	.	74.3
CC(C)CNC(=O)c1c(N)n(Cc2ccco2)c2nc3ccccc3nc12	-12.8	-1.2	15.0	79.2*	.
CCCCNC(=O)c1c(N)n(CCCOC)c2nc3ccccc3nc12	-17.5	105.9*	48.1	5.4	54.3*
NNC(=O)c1ccc(Cl)cc1	-6.1	0.2	0.1	1.5	-2.6
SMILES	Tb hexokinase	RanGTP-Impb inh	Hck Nef HTS	Runt-CBFb FRET	Runt-SMMHC FRET	others
COc1ccc(-c2cc(C(F)(F)F)n3nc(C(=O)N4CCC5(CC4)OCCO5)cc3n2)cc1OC	-35.7	7.4	4.2	0.3	10.6
Nc1c(C(=O)NCc2ccco2)c2nc3ccccc3nc2n1CCN1CCCCC1	-2.5	71.4*	45.5	8.2	62.6
CC(C)CCNC(=O)c1c(N)n(Cc2ccc3c(c2)OCO3)c2nc3ccccc3nc12	-22.5	77.2*	-0.6	6.4	33.5
CCn1nc(-c2ccccc2)nc2c(=O)n(C)c(=O)nc1-2	69.4*	-30.1	-0.2	-37.7	-126.9	G6PDH counter=33.7;TbHK1 rescreen=38.4
CCCCn1c(=O)c(C(=O)NCc2ccccc2)c(O)c2ccccc21	.	8.0	.	.	.
CC(C)CCn1c(=O)c(C(=O)NCc2ccco2)c(O)c2ccccc21	-13.5	4.2	11.3	3.3	2.4
O=C(O)C1Cc2ccccc2N2CCCC12 (stereo not drawn)	.	-3.1	.	.	.
Cn1c(O)c(/C=C/C=Nc2ccccc2)c(=O)n(C)c1=O	-11.6	33.0*	1.7	34.8	69.0*
O=C(N/N=C/c1c(O)n(-c2ccccc2)c(=S)[nH]c1=O)c1ccccc1	-21.5	3.1	15.3	13.6	23.3
C[C@]12CC[C@H](OS(=O)(=O)O)CC1=CC[C@@H]1[C@@H]2CC[C@]2(C)C(=O)CC[C@@H]12	.	6.1	.	.	.
C=C1C[C@@H]2[C@H](CC[C@]3(C)C(=O)CC[C@@H]23)[C@@]2(C)C=CC(=O)C=C12	.	4.2	.	-0.9	-4.0
CCCNC(=O)c1c(N)n(Cc2ccc3c(c2)OCO3)c2nc3ccccc3nc12	-4.8	.	3.1	5.3	20.2
CN1CC=C2C(C#N)=C(N)C(C#N)(C#N)C(c3ccncc3)C2C1 (stereo not drawn)	3.7	44.9*	25.6	23.2	62.0
CCOP(=O)(OCC)C(NC(=O)CC(C)C)C(Cl)(Cl)Cl (stereo not drawn)	-3.7	2.2	16.9	0.7	-0.8
CC(C)CNC(=O)c1c(N)n(Cc2ccc3c(c2)OCO3)c2nc3ccccc3nc12	-14.2	1.2	1.7	14.5	55.7*
Cc1ccccc1-n1c(O)c(/C=N/NC(=O)c2ccccc2O)c(=O)[nH]c1=S	-11.7	4.9	5.7	28.7	59.3*
COC(=O)c1c(N)n(Cc2ccc(OC)cc2)c2nc3ccccc3nc12	-12.0	.	10.7	47.4	118.5*
